PLCb3 inh: inhibitors of human phospholipase C beta3; Q01970; hit rate 0.18% among 370,000; AID 720704; inhibition, % at 12.2 µM; Purified PLC-beta3, fluorogenic substrate, fluorescence; in the data active means inhibition above about 11%
Tb MetRS inh: blocks T. brucei methionyl-tRNA synthetase activity | purified T. brucei MetRS, ATP depletion, Kinase-Glo luminescence | inhibition, % at 11.9 µM | hit rate 0.4% among 360,000;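 active means inhibition above a per-plate cutoff of the control wells' mean inhibition plus 3 SD, cut at about 5.5% in these data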
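Test system – parasite MetRS enzyme · Reagent – substrates ATP, L-methionine and bulk Escherichia coli tRNA · Doses – 11.9 µM compound single dose, 0.9% DMSO · Times – 15 min enzyme-compound preincubation, 2 h reaction, 10 min detection, 25 °C · Signal – Kinase-Glo luminescence, ATP depletion format · Controls – DMSO-only wells as low control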
HGIII-sPLA2 inh: Inhibits HGIII-sPLA2 liposome hydrolysis, primary screen; Q9NZ20; QFRET BODIPY PC-A2 liposome hydrolysis, fluorescence; inhibition, % at 12.2 µM; hit rate 0.56% among 370,000;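 active means inhibition above mean plus 3 SD of compounds lying within the high and low control bounds, cut at about 19% in these data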
PLCg1 inh: PLC-gamma1 (human) inhibition, primary screen; purified PLC-gamma1, fluorogenic substrate, fluorescence; hit rate 0.84% among 370,000; P19174; inhibition, % at 12.2 µM; AID 720700
DAGLB inh: diacylglycerol lipase beta (human) inhibition; Q8NCG7; HEK293T DAGLB membrane lysate, EnzChek fluorogenic substrate; inhibition, % at 5.17 µM; hit rate 0.059% among 340,000; AID 504411; in the data active means inhibition above about 34%
PLCgamma1 ctr: PLC-gamma1 inhibition, counter-screen for PLC-beta3 hits | hit rate 3.1% among 3,300 | inhibition, % at 12.3 µM | shares compounds with PLCg1 inh | purified PLC-gamma1, fluorogenic substrate, fluorescence
PLCb3 confirm: confirmation of human PLC-beta3 inhibitors; purified PLC-beta3, fluorogenic substrate fluorescence; hit rate 1% among 3,300; AID 743261; shares compounds with PLCg1 inh; inhibition, % at 12.3 µM; in the data active means inhibition above about 11%
A number is an active result; n = inactive; x = not tested or not shown. This is a sample that favours compounds with a hit; in the whole collection about 1.9% have one here. Unless noted, no stated cut-off is given here; in the data, active means inhibition above about 9.5%; inactive means the rest.

SMILES	PLCb3 inh	Tb MetRS inh	HGIII-sPLA2 inh	PLCg1 inh	DAGLB inh	PLCgamma1 ctr	PLCb3 confirm
O=C(COc1ccc(F)cc1)c1ccc2c(c1)CCCC2	n	n	n	9.5	n	n	n
O=C(CSc1ccccc1)N(c1ccc(Br)cc1)c1nccs1	n	n	n	14	n	n	n
COc1ccc([N+](=O)[O-])cc1NC(=O)C(C)OC(=O)CSC(C)C(=O)Nc1cc(C)on1 (stereo not given)	n	n	n	10.4	n	n	n
CCCCN(CCCC)C(=S)N/N=C/c1c(C)[nH]n(-c2ccccc2)c1=O	n	n	n	9.9	n	n	n
COC(=O)[C@H]1C[C@@]2(O)CN(S(=O)(=O)c3ccc(C)cc3)C[C@@]2(OC(=O)NC2CCCC2)C[C@H]1C(=O)OC	n	n	n	9.7	n	n	n
CN1C(=O)SC(Nc2ccccc2)C1=O (stereo not given)	n	n	n	9.5	n	n	n
Cc1ccc(S(=O)(=O)N2CCOCC2)cc1NC(=O)CNCC1CCCCC1	n	n	n	10	n	n	n
COC(=O)C[C@@H]1CC[C@@H]2[C@@H](COc3ccc(NC(=O)Nc4ccc(F)cc4)cc3C(=O)N2C)O1	n	x	n	n	x	x	x
CC(C)C[C@H]1COc2cccc(F)c2S(=O)(=O)N1	n	x	n	n	x	x	x
CCOc1ccc(CCNC(=O)c2[nH]c(C)c(C(C)=O)c2C)cc1OCC	n	n	n	9.8	n	n	n
O=C(NC(Cc1ccccc1)C(=O)N1CCCCC1)c1ccccc1 (stereo not given)	n	n	n	12.7	n	n	n
c1cnc(SCC2CCCCC2)c(-c2nc3ccccc3[nH]2)c1	n	x	n	n	x	x	x
CC(C)(C)NCc1cc(Br)ccc1OCc1cccs1	n	n	n	n	n	x	x
CCCCC(=O)NC(c1ccc(Cl)cc1)c1ccc2cccnc2c1O (stereo not given)	n	n	n	n	n	x	x
CCOC(=O)c1sc(-c2ccccc2)cc1NC(=O)CSc1nnnn1C	n	n	n	13	n	n	n
CC1(C(=O)NS(=O)(=O)C2CC2)CCCN(C(=O)c2cccs2)C1 (stereo not given)	n	n	n	n	x	x	x
Nc1nc(=O)n([C@@H]2CS[C@H](CO)O2)cc1F	14	x	n	14	x	n	n
Cc1ccc(S(=O)(=O)CCc2nnc(NC(=O)C3CCCO3)s2)cc1 (stereo not given)	n	n	n	9.6	n	n	n
CCOc1ncccc1C(=O)N=c1sccn1C	n	n	n	12.3	n	n	n
Cc1ccc(CNC(=O)CCCC(=O)O)cc1	10.8	n	n	n	n	n	n
COc1ccc(CN2CCC(C(N)=O)CC2)cc1OCc1ccccc1	n	n	n	n	n	x	x
CCOC(=O)[C@@]12CCC3=C1N(CCC3)C(=O)[C@H](CC(=O)NCc1cccs1)C2	n	x	n	n	x	x	x
Cc1cc(C)c(C#N)c(OCC2CCCO2)n1 (stereo not given)	11	n	n	n	x	n	n
CCN(CC)S(=O)(=O)c1ccc(OC)c(NC(=O)c2ccc([N+](=O)[O-])cc2)c1	n	n	n	n	n	x	x
CS(=O)(=O)N1CCC(C(=O)NCc2ccncc2)CC1	n	n	n	n	n	x	x
SMILES	PLCb3 inh	Tb MetRS inh	HGIII-sPLA2 inh	PLCg1 inh	DAGLB inh	PLCgamma1 ctr	PLCb3 confirm
CN(C(=O)COC(=O)COc1ccc(N(C)S(=O)(=O)c2ccc(Cl)cc2)cc1)c1ccccc1	n	n	n	12	n	n	n
CCOC(=O)NC(=O)c1cn(Nc2ccccc2)c(=O)[nH]c1=O	n	n	n	10	n	n	n
O=C(CSc1nc2ccccc2[nH]1)Nc1ccccc1N1CCOCC1	n	n	n	10.1	n	n	n
COc1ccc(CNC(=O)C2CCCN(c3nc4ccccc4o3)C2)cc1 (stereo not given)	n	x	n	n	x	x	x
CCOc1ccc(-c2cc(C(=O)NC3CCCCC3)[nH]n2)c(C)c1	12.3	n	n	n	x	n	n
Cc1cc(=O)c2ccccc2[nH]1	n	n	n	n	n	x	x
CCCCN1CN2Cc3ccccc3C2CS1(=O)=O (stereo not given)	n	x	n	n	x	x	x
Cc1ccc(CN2CC(N3CCC[C@@H]3C)CS2(=O)=O)cc1 (stereo not given in full)	n	x	n	n	x	x	x
Cn1cc(/C=N/NC(N)=S)c2ccccc21	n	n	n	10.1	n	n	n
CNS(=O)(=O)c1cccc(C(=O)OCC(=O)NC2CCCC2)c1	n	n	n	9.6	n	n	n
C[C@H]1[C@@H](N(C)Cc2cccs2)CC[C@@]23CCCN2C(=O)CCC[C@@H]13	n	x	n	n	x	x	x
CC(C)(C)N(NC(=O)Nc1cccc(F)c1)C(=O)c1ccccc1Cl	n	x	n	n	x	x	x
O=C(CSc1nnc(CCCN2C(=O)c3cccc4cccc(c34)C2=O)n1-c1ccccc1)NCCCN1CCOCC1	n	n	n	11.2	n	n	n
CCN(CC)C(=O)O[C@H]1CC[C@@]23CCCN2C(=O)CCC[C@H]3[C@H]1C	n	x	n	n	x	x	x
COc1ccccc1C(=O)Nc1ccccc1N1CCN(S(C)(=O)=O)CC1	n	n	n	11.3	n	n	n
O=C(NC(=S)NCC1CCCO1)c1cccc([N+](=O)[O-])c1 (stereo not given)	12	n	n	9.6	n	n	n
Cc1cc(N2CCNC[C@H]2C)ccc1N1CCN(Cc2ccccc2)[C@H](C)C1	n	x	n	n	x	x	x
NC(=O)CCn1nc(-c2ccc(Cl)cc2)c2ccccc2c1=O	n	n	n	12	n	n	n
CC(CCN1CCC(C(O)(c2ccccc2)c2ccccc2)CC1)Oc1cccc(Br)c1 (stereo not given)	n	x	n	n	x	x	x
COc1ccccc1CCn1cnc(-c2cccc(Br)c2)c1CC(C)C	n	x	n	n	x	x	x
CCn1nc(C)c(/C=N/NC(=S)Nc2ccc(Cl)cc2Cl)c1C	12	n	n	n	n	n	n
COCCCNc1nc2c(c(=O)n(Cc3ccc(OC)cc3)c(=O)n2C)n1C	n	n	n	10.0	n	n	n
Cc1ccc(CNC(=O)Cn2cccc2C(=O)c2ccccc2)cc1	n	n	n	12	n	n	n
CCCCCn1c(SCC2CCCO2)nc2cc(C(=O)N3CCC(C(N)=O)CC3)ccc2c1=O (stereo not given)	n	n	n	9.6	n	n	n

Screens: PubChem, The Scripps Research Institute Molecular Screening Center
